CHOP UPR activ – activators of apoptotic arm of unfolded protein response (CHOP); CHO-CHOP luciferase reporter, UPR activation, luminescence; percent of tunicamycin response over DMSO baseline; activation, % at 10 µM; 330,000 tested, 0.34% active; AID 449763;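 active = at 10 µM dose, activation of 40% or more, normalized to positive control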
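assay system = CHO CHOP reporter cells | amount = 500 CHO-CHOP cells per well | buffer or medium = F12 with 10% FBS | incubation = 16-18 h cell attachment, then 6 h compound exposure, 37 °C | detection = luminescence read with Steady-Glo | read-out = percent activation relative to tunicamycin control | controls = tunicamycin high control, DMSO low control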
aDG glyco act – increases alpha dystroglycan glycosylation; Pro5-aDG cells, alpha-DG glycosylation AlphaScreen (IIH6); 0% Pro5, 100% B10-LARGE cell signal; activation, % at 10 µM; 360,000 tested, 0.22% active; AID 624168;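 active = activation of at least 8% versus controls, or a plate z-score of at least 8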;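 note: Pro5 are CHO cells carrying HIG-tagged alpha-DG that lacks glycosylation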
GRIN3A LBD mod – modulates the human NR3A ligand-binding domain. AID 1259313. Tm shift relative to glycine control, % at 25 µM. NR3A LBD differential scanning fluorimetry, Tm shift; 0% = protein alone, 100% = glycine-bound protein. 340,000 tested, 2.5% active;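 active = melting temperature shift of at least 10% of the positive control shift, at one fixed dose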
MPTP inh – inhibitors of mitochondrial permeability transition pore; inhibition, % at 10 µM; 360,000 tested, 1.4% active; isolated mouse mitochondria, Ca2+ swelling absorbance, 30 min; AID 602449;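 active = inhibition of 50% or more, scaled per plate between neutral and stimulator controls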
CHOP inhibitor – CHOP inhibition in unfolded protein response; AID 2732; CHO-K1 CHOP-promoter luciferase, tunicamycin-induced, 15-18 h; inhibition, % at 10 µM; 220,000 tested, 3.8% active;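 active = compounds that reduced the stress-induced luciferase reporter signal by more than about 70% of percent inhibition, limit read from the data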
XBP1 UPR activ – activators of adaptive arm of unfolded protein response (XBP1) | activation, % at 20 µM | AID 463104 | CHO-XBP1 luciferase reporter, IRE1-XBP1 UPR activation, luminescence; percent of tunicamycin response, DMSO as zero | 330,000 tested, 0.33% active;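 active = versus positive control, 20 µM dose yields 30% or more activation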
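Material: CHO cell line with stable XBP1 luciferase reporter; buffer or medium: F12 medium containing 10% fetal bovine serum; compound: single point, 20 µM final compound, 1% DMSO; incubation: 6 h treatment, 37 °C; measured by: glow luminescence from Steady-Glo reagent; evaluation: activation, % of tunicamycin; control set: tunicamycin high, DMSO low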
Large screens that a line does not name were inactive. This is a sample that favours compounds with a hit; in the whole collection about 5.6% have one here.

N.N.O=C(O)C1(C(=O)O)CCC1.[Pt+2]	none (no result: CHOP UPR activ, aDG glyco act, GRIN3A LBD mod, MPTP inh, XBP1 UPR activ)
CC[C@H](C)[C@H](NS(=O)(=O)c1ccc(C)cc1)C(=O)N1CCC(C(=O)N[C@H](C(=O)O)C(C)C)CC1	none
COc1ccc(CN2CC(COCc3ccccc3)Oc3ccccc3S2(=O)=O)cc1 (stereo not given)	none (no result: CHOP inhibitor)
CCCCC[n+]1ccn(C2=C([O-])c3ccccc3C(=O)/C2=N\S(=O)(=O)c2ccc(Br)cc2)c1	aDG glyco act 5.8
CC(=O)N1CCN(S(=O)(=O)c2cccc(C(=O)NCCC3=CCCCC3)c2)CC1	none (no result: CHOP inhibitor)
COc1cccc(OC)c1C(=O)Nc1cccc(NC(=O)c2cccs2)c1	none (no result: CHOP inhibitor)
COc1ccc(/C=C2/SC(=O)N(CC(O)Cn3c4ccccc4c4ccccc43)C2=O)cc1 (stereo not given)	GRIN3A LBD mod 13
CC1(C)Cc2ccccc2-c2nnc(SCC(=O)N3CCc4ccccc43)n21	CHOP inhibitor 77
Cc1ccc(C(=O)OCC(=O)c2ccccc2)cc1	GRIN3A LBD mod 19 (no result: CHOP inhibitor)
CC(C)(C)OC(=O)N1CCC(c2cc(=O)n3[nH]c(-c4ccc(Cl)cc4)cc3n2)CC1	CHOP inhibitor 70
Cc1cc(=O)n(CCO)c(O)c1C#N	none
c1ccc(CNc2cncnc2)cc1	none (no result: CHOP inhibitor)
CC(C)(C)NC(=O)C1CCC(CNS(=O)(=O)c2cccc3nsnc23)CC1 (stereo not given)	GRIN3A LBD mod 10 (no result: CHOP inhibitor)
O=C(Nc1nc2ccc(F)cc2s1)c1cccc(S(=O)(=O)N2CCc3ccccc32)c1	GRIN3A LBD mod 14
Cc1ccc(C(=O)c2oc3ccccc3c2NC(=O)c2cc(-c3ccccc3O)n[nH]2)cc1	GRIN3A LBD mod 31
CC1CCCCN1S(=O)(=O)c1ccc(S(=O)(=O)N2CCN(C)CC2)cc1 (stereo not given)	none (no result: CHOP inhibitor)
COc1cc(C2c3cc4c(cc3OC(NCCc3ccccc3)C2C)OCO4)cc(OC)c1OC (stereo not given)	none (no result: CHOP UPR activ, CHOP inhibitor, XBP1 UPR activ)
CC(C)C1OC(c2cccc(NC(=O)c3cccs3)c2)OCC1(C)C (stereo not given)	CHOP inhibitor 79
CSc1ccccc1NC(=O)NCCCl	GRIN3A LBD mod 242
C#Cc1cccc(C(=O)N2CCCC(C(=O)c3ccc(OC)cc3C)C2)c1 (stereo not given)	none (no result: CHOP inhibitor)
Cc1ccc(OCC(=O)Nc2ccc(C(=O)Nc3ccccc3C(=O)O)cc2)cc1C	none (no result: CHOP UPR activ, GRIN3A LBD mod, CHOP inhibitor, XBP1 UPR activ)
COc1ccccc1NC(=O)c1ccccc1NS(=O)(=O)c1cccs1	none
O=[N+]([O-])c1ccc(S(=O)(=O)N2CCN(c3ccc(N4CCOCC4)nn3)CC2)cc1	none (no result: CHOP inhibitor)
Cc1c(Cl)cccc1NC(=S)N1CCC(N(C)CC2CCCO2)CC1 (stereo not given)	none
COc1ccc2c(c1)CN(C)S(=O)(=O)c1ccccc1-2	GRIN3A LBD mod 13 (no result: CHOP inhibitor)
N/C(=N\OCc1ccc([N+](=O)[O-])cc1)c1ccccn1	CHOP inhibitor 83 (no result: aDG glyco act, MPTP inh)
O=C(Nc1c(C(=O)c2ccccc2)oc2ccccc12)c1cc(-c2ccccc2O)n[nH]1	GRIN3A LBD mod 28, CHOP inhibitor 90
OCCn1nc(-c2ccccc2)cc1-c1ccccc1	none (no result: CHOP inhibitor)
CC(/C=N\NC(=O)CN1CCN(S(=O)(=O)c2ccc(C)cc2)CC1)=C\c1ccccc1	none (no result: CHOP UPR activ, XBP1 UPR activ)
CCN(c1ccccc1)S(=O)(=O)c1ccc(NCC2COc3ccccc3O2)nc1 (stereo not given)	CHOP inhibitor 85
O=C(COc1ccc([N+](=O)[O-])cc1)Nc1ccc(C(=O)Nc2ccccc2C(=O)O)cc1	none
O=C(NCCc1nc2ccccc2[nH]1)c1cc([N+](=O)[O-])cc([N+](=O)[O-])c1	GRIN3A LBD mod 11.1
COc1ccc(/C=N/NC(=O)c2ccc(Br)cc2)cc1CN1CCOCC1	none
CCCN(CCC)c1nc2ccccc2n2c(C)nnc12	CHOP inhibitor 83.1
N#Cc1cnc2c(-c3ccccc3)c(-c3ccccc3)nn2c1N	CHOP inhibitor 78
COC(=O)[C@@]1(Cc2ccc(OC)cc2)[C@H]2c3cc(C(=O)N4CCCC4)n(Cc4cc(C)n(C)n4)c3C[C@H]2CN1C(=O)c1ccccc1	none (no result: CHOP UPR activ, GRIN3A LBD mod, CHOP inhibitor, XBP1 UPR activ)
CCc1ccc(NC(=O)CSc2nc3nc(C)cc(C)n3n2)cc1	none (no result: CHOP inhibitor)
Cc1ccc(C)c(-c2cc(C(=O)NC3CC3)c3ccccc3n2)c1	none (no result: CHOP inhibitor)
CC(SCc1ccccc1)C(=O)Nc1ccc(F)cc1 (stereo not given)	none
N#CC1=C(SCC(N)=O)NC2=C(C(=O)c3ccccc32)C1c1ccc(Cl)cc1 (stereo not given)	GRIN3A LBD mod 18.0
COc1cc(NC(=O)c2cccs2)c(C(=O)OCC(=O)c2cc(C)n(-c3ccccc3)c2C)cc1OC	CHOP inhibitor 85
COc1cc(CNC(C)(C)CO)cc(Br)c1OCc1ccccc1	none
CC1=NN(C(=O)c2ccccc2)C(O)(c2ccc(Br)cc2)C1 (stereo not given)	none
O=C1OC(c2ccc(F)cc2)=N/C1=C\c1ccc(Br)o1	CHOP inhibitor 73.1
N#CSC(c1ccccc1)c1nc2ccccc2[nH]c1=O (stereo not given)	none (no result: CHOP inhibitor)
COc1cc2cc3c(N)c(C(=O)NCc4ccco4)sc3nc2cc1OC	none
Cc1ccc2nc(-c3ccc(NS(C)(=O)=O)cc3)cc(-c3ccccc3)c2c1	CHOP inhibitor 78.4
O=C(O)CCNC(=O)/C(=C/C=C/c1ccccc1)NC(=O)c1ccccc1	CHOP inhibitor 74
CCCOc1ccc(-c2nn(-c3ccccc3)cc2/C=C2\SC(N)=NC2=O)cc1C	GRIN3A LBD mod 16.4
S=C(NCCSCc1ccc(Cl)c(Cl)c1)Nc1ccccc1	GRIN3A LBD mod 22 (no result: CHOP inhibitor)
CC(OC(=O)c1cc(=O)[nH]c2ccccc12)C(=O)c1ccccc1 (stereo not given)	none
CC(C)(C)C(=O)Nc1sc2c(c1-c1nc3ccccc3[nH]1)CCCC2	CHOP inhibitor 83
Cc1ccc(C)c(-c2cc(C(=O)Nc3sc(C)c(C)c3C(N)=O)c3ccccc3n2)c1	GRIN3A LBD mod 14
NC(=O)CC1(CC(=O)O)CCCCC1	GRIN3A LBD mod 13
CCCCN1CC(COC)Oc2cccc(F)c2S1(=O)=O (stereo not given)	none (no result: CHOP UPR activ, CHOP inhibitor, XBP1 UPR activ)
c1csc(CNc2nc(-c3cccs3)nc3ccccc23)c1	none
CC(C)(C)c1ccc(-c2cc(C(=O)NNC(=O)Nc3ccccc3)c3ccccc3n2)cc1	GRIN3A LBD mod 12, CHOP inhibitor 94
CCc1nc(N)nc(N)c1-c1ccc(N(C)Cc2ccccc2)c([N+](=O)[O-])c1	GRIN3A LBD mod 13 (no result: CHOP UPR activ, CHOP inhibitor, XBP1 UPR activ)
OC[C@@H]1[C@@H](c2ccc(F)cc2)C(c2cccc(Cl)c2)=NN1c1ccccc1	GRIN3A LBD mod 27 (no result: CHOP inhibitor)

Screening data deposited in PubChem BioAssay by several laboratories.
